Test results published in article PMC10448641 (ACS Omega, 2023).

System: WISH cells
Test: MTT cytotoxicity assay, WISH normal cells
Assay type: cell-based
Details: read-out: IC50 ± SD, WISH (Normal cells)
In short: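 Cells obtained from the Egyptian National Cancer Institute and grown in RPMI-1640/DMEM with L-glutamine. Seeded at 5 × 10^4 cells/well in triplicate and treated at 0.1, 1, 10 and 100 μg/mL. Viability read by MTT on the second day with absorbance on a microplate reader. IC50 derived against control-group viability, recorded in triplicate, mean ± SD.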

Work on `COc1cccc2c1C(=O)c1c(O)c3c(c(O)c1C2=O)C[C@@](O)(C(=O)CO)C[C@@H]3O[C@H]1C[C@H](N)[C@H](O)[C@H](C)O1` [Doxorubicin] yielded an IC50 of 56.5 ± 2.7 µM.
